Source: ChEMBL document CHEMBL5724801, “EUbOPEN Chemogenomics Library - Multiplex” (2024)
Values joined by “and” are separate entries in the source; they are usually repeats but may differ in a detail not shown here. Identical values can stand only once.

System: U2OS
Assay: Multiplex assay against U2OS
Assay type: toxicity, cell-based
Conditions: human
In short: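 Per cents of healthy-nucleus cells form the tubulin, mitochondrial-mass and membrane-permeability phenotype values. Live cells were stained at seeding with Hoechst33342, BioTracker Green Microtubule Cytoskeleton Dye, MitoTracker Red and Annexin V Alexa Fluor 680. After compound addition they were imaged on a CQ1 microscope at 37°C and 5% CO2, and CellPathfinder machine-learning gating split them into Hoechst high-intensity objects or normal cells, normal cells into healthy, pyknosed or fragmented nuclei, and pyknosed cells into mitotic or apoptotic.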

[1] = 12 h, 1 µM, compound concentration 1 uM
[2] = 12 h, 10 µM, compound concentration 10 uM
[3] = 24 h, 1 µM, compound concentration 1 uM
[4] = 24 h, 10 µM, compound concentration 10 uM
[5] = 48 h, 1 µM, compound concentration 1 uM
[6] = 48 h, 10 µM, compound concentration 10 uM

With `Cc1c(Cc2ccc3ccccc3n2)c2cc(F)ccc2n1CC(=O)O` [TIMAPIPRANT] the “Population Apoptotic (%)” value [1] was 84% and 83%, the “Population Fragmented Nuclei (%)” value [1] was 21% and 22% and the “Population Healthy Nuclei (%)” value [1] was 69% and 70%. The “Population Hoechst High Intensity Objects (%)” value [1] was 2% and 1%, the “Population Membrane Permeable-Phenotype (%)” value [1] was 3% and 4% and the “Population Mitochondria Different-Phenotype (%)” value [1] was 1% and 4%. For the same compound, the “Population Mitotic Cells (%)” value [1] was 16%, the “Population Normal (%)” value [1] was 97% and 98% and the “Population Pyknosed Nuclei (%)” value [1] was 8% and 6%. The “Population Tubulin-Different-Phenotype (%)” value [1] was 1% and 3%, the “Population Apoptotic (%)” value [2] was 75% and 68% and the “Population Fragmented Nuclei (%)” value [2] was 30% and 12%. For the same compound, the “Population Healthy Nuclei (%)” value [2] was 62% and 75%, the “Population Hoechst High Intensity Objects (%)” value [2] was 2% and 0% and the “Population Membrane Permeable-Phenotype (%)” value [2] was 4% and 6%. The “Population Mitochondria Different-Phenotype (%)” value [2] was 1% and 3%, the “Population Mitotic Cells (%)” value [2] was 25% and 31% and the “Population Normal (%)” value [2] was 97% and 99%. For the same compound, the “Population Pyknosed Nuclei (%)” value [2] was 6% and 12%, the “Population Tubulin-Different-Phenotype (%)” value [2] was 2% and 3% and the “Total Cell Count” value [2] was 244 and 132. The “Population Apoptotic (%)” value [3] was 96% and 100%, the “Population Fragmented Nuclei (%)” value [3] was 18% and 19% and the “Population Healthy Nuclei (%)” value [3] was 73%. For the same compound, the “Population Hoechst High Intensity Objects (%)” value [3] was 1%, the “Population Membrane Permeable-Phenotype (%)” value [3] was 6% and 7% and the “Population Mitochondria Different-Phenotype (%)” value [3] was 3% and 2%. The “Population Mitotic Cells (%)” value [3] was 3% and 0%, the “Population Normal (%)” value [3] was 98% and the “Population Pyknosed Nuclei (%)” value [3] was 7%. The “Population Tubulin-Different-Phenotype (%)” value [3] was 4% and 3%, the “Population Apoptotic (%)” value [4] was 94% and 72% and the “Population Fragmented Nuclei (%)” value [4] was 26% and 18%. For the same compound, the “Population Healthy Nuclei (%)” value [4] was 66% and 74%, the “Population Hoechst High Intensity Objects (%)” value [4] was 1% and 0% and the “Population Membrane Permeable-Phenotype (%)” value [4] was 6% and 8%. The “Population Mitochondria Different-Phenotype (%)” value [4] was 2%, the “Population Normal (%)” value [4] was 98% and 100% and the “Population Pyknosed Nuclei (%)” value [4] was 6% and 7%. For the same compound, the “Population Tubulin-Different-Phenotype (%)” value [4] was 3%, the “Total Cell Count” value [4] was 278 and 152 and the “Population Apoptotic (%)” value [5] was 88% and 90%. For the same compound, the “Population Fragmented Nuclei (%)” value [5] was 16% and 22%, the “Population Healthy Nuclei (%)” value [5] was 77% and 71% and the “Population Hoechst High Intensity Objects (%)” value [5] was 1% and 2%. The “Population Membrane Permeable-Phenotype (%)” value [5] was 4% and 12%, the “Population Mitochondria Different-Phenotype (%)” value [5] was 3% and 5% and the “Population Mitotic Cells (%)” value [5] was 11% and 10%. For the same compound, the “Population Normal (%)” value [5] was 98% and 97%, the “Population Pyknosed Nuclei (%)” value [5] was 6% and the “Population Tubulin-Different-Phenotype (%)” value [5] was 3% and 6%. For the same compound, the “Population Apoptotic (%)” value [6] was 100% and 92%, the “Population Fragmented Nuclei (%)” value [6] was 19% and 13% and the “Population Healthy Nuclei (%)” value [6] was 74% and 80%. For the same compound, the “Population Hoechst High Intensity Objects (%)” value [6] was 0% and 2%, the “Population Membrane Permeable-Phenotype (%)” value [6] was 3% and 5% and the “Population Mitochondria Different-Phenotype (%)” value [6] was 1% and 3%. The “Population Mitotic Cells (%)” value [6] was 0% and 7%, the “Population Normal (%)” value [6] was 99% and 97% and the “Population Pyknosed Nuclei (%)” value [6] was 6%. The “Population Tubulin-Different-Phenotype (%)” value [6] was 1% and 3% and the “Total Cell Count” value [6] was 392 and 204.
`Cc1cccc(F)c1C(=O)Nc1cnc(-c2cc3c(cc2Cl)OC(F)(F)O3)cn1` [ZEGOCRACTIN] was tested, and the “Population Apoptotic (%)” value [1] was 54.76% and 21.05%, the “Population Fragmented Nuclei (%)” value [1] was 1.87% and 5.79% and the “Population Healthy Nuclei (%)” value [1] was 86.93% and 78.51%. For the same compound, the “Population Hoechst High Intensity Objects (%)” value [1] was 0%, the “Population Membrane Permeable-Phenotype (%)” value [1] was 0.61% and 6.32% and the “Population Mitochondria Different-Phenotype (%)” value [1] was 0% and 12.63%. For the same compound, the “Population Mitotic Cells (%)” value [1] was 45.24% and 78.95%, the “Population Normal (%)” value [1] was 100% and the “Population Pyknosed Nuclei (%)” value [1] was 11.2% and 15.7%. For the same compound, the “Population Tubulin-Different-Phenotype (%)” value [1] was 0.61% and 0%, the “Population Apoptotic (%)” value [2] was 37.66% and 30.95% and the “Population Fragmented Nuclei (%)” value [2] was 0.97% and 1.07%. The “Population Healthy Nuclei (%)” value [2] was 80.39% and 76.47%, the “Population Hoechst High Intensity Objects (%)” value [2] was 0.24% and 0% and the “Population Membrane Permeable-Phenotype (%)” value [2] was 0.6% and 8.39%. For the same compound, the “Population Mitotic Cells (%)” value [2] was 62.34% and 69.05%, the “Population Normal (%)” value [2] was 99.76% and 100% and the “Population Pyknosed Nuclei (%)” value [2] was 18.64% and 22.46%. The “Population Tubulin-Different-Phenotype (%)” value [2] was 3.01% and 4.9%, the “Total Cell Count” value [2] was 414 and 187 and the “Population Apoptotic (%)” value [3] was 49.12% and 21.74%. For the same compound, the “Population Fragmented Nuclei (%)” value [3] was 2.5% and 3.68%, the “Population Healthy Nuclei (%)” value [3] was 86.54% and 82.21% and the “Population Hoechst High Intensity Objects (%)” value [3] was 0%. The “Population Membrane Permeable-Phenotype (%)” value [3] was 0.22% and 5.22%, the “Population Mitochondria Different-Phenotype (%)” value [3] was 0.22% and 7.46% and the “Population Mitotic Cells (%)” value [3] was 50.88% and 78.26%. The “Population Normal (%)” value [3] was 100%, the “Population Pyknosed Nuclei (%)” value [3] was 10.96% and 14.11% and the “Population Tubulin-Different-Phenotype (%)” value [3] was 0.89% and 0.75%. The “Population Apoptotic (%)” value [4] was 37.72% and 34.92%, the “Population Fragmented Nuclei (%)” value [4] was 3.21% and 2.36% and the “Population Healthy Nuclei (%)” value [4] was 75.24% and 67.92%. For the same compound, the “Population Hoechst High Intensity Objects (%)” value [4] was 0%, the “Population Membrane Permeable-Phenotype (%)” value [4] was 2.76% and 6.94% and the “Population Mitotic Cells (%)” value [4] was 62.28% and 65.08%. For the same compound, the “Population Normal (%)” value [4] was 100%, the “Population Pyknosed Nuclei (%)” value [4] was 21.55% and 29.72% and the “Population Tubulin-Different-Phenotype (%)” value [4] was 2.76% and 2.78%. For the same compound, the “Total Cell Count” value [4] was 529 and 212, the “Population Apoptotic (%)” value [5] was 35.96% and 56% and the “Population Fragmented Nuclei (%)” value [5] was 3.36% and 3.03%. The “Population Healthy Nuclei (%)” value [5] was 87.83% and 87.5%, the “Population Hoechst High Intensity Objects (%)” value [5] was 0% and the “Population Membrane Permeable-Phenotype (%)” value [5] was 1.69% and 2.6%. The “Population Mitochondria Different-Phenotype (%)” value [5] was 0.34% and 5.63%, the “Population Mitotic Cells (%)” value [5] was 64.04% and 44% and the “Population Normal (%)” value [5] was 100%. For the same compound, the “Population Pyknosed Nuclei (%)” value [5] was 8.8% and 9.47%, the “Population Tubulin-Different-Phenotype (%)” value [5] was 1.58% and 0.43% and the “Population Apoptotic (%)” value [6] was 51.14% and 60.82%. For the same compound, the “Population Fragmented Nuclei (%)” value [6] was 5.7% and 6.6%, the “Population Healthy Nuclei (%)” value [6] was 63.11% and 59.72% and the “Population Hoechst High Intensity Objects (%)” value [6] was 0.14% and 0%. The “Population Membrane Permeable-Phenotype (%)” value [6] was 2.48% and 8.72%, the “Population Mitotic Cells (%)” value [6] was 48.86% and 39.18% and the “Population Normal (%)” value [6] was 99.86% and 100%. The “Population Pyknosed Nuclei (%)” value [6] was 31.2% and 33.68%, the “Population Tubulin-Different-Phenotype (%)” value [6] was 4.97% and 4.65% and the “Total Cell Count” value [6] was 703 and 288.
